From PubChem BioAssay
Kir21 inh: inhibitors of mouse Kir2.1 inward-rectifier potassium channel; Inward rectifier potassium channel 2 (Mus musculus), P35561; HEK293-Kir2.1, FluxOR thallium flux fluorescence; hits give low values; B-score at 10 µM; hit rate 0.85% among 310,000;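 active = fluorescence ratio B-score at or below minus 3 SD of library scores, with starting-brightness B-score within 2 SD, cut at about -4.2 in these data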;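 also: channel flux triggered by added potassium and thallium sulfate stimulus; B-score of peak minus minimum fluorescence over baseline after thallium stimulus; more negative B-score means stronger Kir2.1 block with less thallium influx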
KCNQ1 inh: inhibitors of human KCNQ1 channel, primary screen, cell-based, thallium flux, high-throughput. Potassium voltage-gated channel subfamily KQT member 1 (Homo sapiens), P51787. hit rate 1.3% among 310,000. B-score at 10 µM. AID 2642, 2010. CHO-K1 KCNQ1, FluxOR thallium flux fluorescence; hits give high values;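 active = compounds whose thallium flux B-score, printed positive for inhibition, exceeds three library SD while starting fluorescence stays within three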;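 also: channel opened by potassium depolarization with thallium stimulus after 20 min compound exposure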
KCNK9 inh: KCNK9 potassium channel inhibitors, primary screen, HEK293 cells, thallium flux; FluxOR thallium flux fluorescence; hits give low values; B-score at 10 µM; hit rate 1.2% among 310,000;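 active = ratio B-score over 3 SD below the library mean, with starting fluorescence within 5 SD of its mean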;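 also: negative B-score means less thallium flux so channel inhibition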
Target sequence (Q9NPC2 whole entry, looked up): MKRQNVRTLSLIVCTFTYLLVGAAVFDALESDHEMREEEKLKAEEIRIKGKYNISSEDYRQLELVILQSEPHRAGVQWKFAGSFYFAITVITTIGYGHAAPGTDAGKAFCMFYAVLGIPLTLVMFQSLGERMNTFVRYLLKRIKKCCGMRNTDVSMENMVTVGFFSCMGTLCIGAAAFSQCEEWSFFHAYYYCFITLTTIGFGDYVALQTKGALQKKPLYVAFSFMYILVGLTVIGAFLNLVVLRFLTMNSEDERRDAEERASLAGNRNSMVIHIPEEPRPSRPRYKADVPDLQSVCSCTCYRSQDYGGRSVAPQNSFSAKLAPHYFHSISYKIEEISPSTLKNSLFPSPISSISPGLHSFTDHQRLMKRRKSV
hERG rescue: hERG rescue from dofetilide block, primary screen, cell-based, CHO-hERG, FluxOR thallium flux, dofetilide IC70. hit rate 0.51% among 310,000. dofetilide IC70 present. Voltage-gated inwardly rectifying potassium channel KCNH2 (Homo sapiens), Q12809. activation (rescue from dofetilide block), less the hit threshold, % at 10 µM;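 active = activation above the mean of controls blocked by dofetilide plus 5 SD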;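 also: thallium influx through hERG after potassium depolarization seen as dye fluorescence rise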
KCNK3 block: human KCNK3 channel inhibitors, primary screen, CHO cells, FluxOR thallium flux, B-score. AID 602410, 2012. B-score at 10 µM. hit rate 0.84% among 340,000. FluxOR fluorescence; hits give low values;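 active = B-score under library mean minus 4 SD, starting fluorescence ratio at most library mean plus 5 SD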;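 also: more negative B-score means stronger inhibition of thallium flux through KCNK3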
KCNQ1 act: potentiators or activators of KCNQ1 channel, primary screen, cell-based, thallium flux, high-throughput; CHO-K1 KCNQ1, thallium flux FluxOR fluorescence; hits give high values; B-score at 10 µM; hit rate 0.35% among 310,000;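 active = fluorescence ratio B-score, a plate-corrected score, at least three library SD, with initial intensity B-score within 5 SD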
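Test system: CHO-K1 cells stably expressing KCNQ1 / Medium: assay buffer / Also added: depolarizing K+/Tl+ stimulus, K2SO4 and Tl2SO4 each 12.5 mM in 5x stock / Incubation: 90 min dye loading and 20 min compound exposure, both at room temperature / Signal: thallium influx via FluxOR fluorescence, kinetic imaging / Evaluation: B score of baseline-normalized fluorescence ratio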
KCNK3 inh conf: retest of human KCNK3 channel inhibitors, confirmation, CHO cells, FluxOR thallium flux, triplicate; hit rate 99% among 2,400; FluxOR fluorescence; 0% buffer, 100% carvedilol maximal block; shares compounds with KCNK3 block; AID 651638, 2012; ratio percent of control, % at 10 µM;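 active = ratio percent of control, averaged over triplicates, above buffer control mean plus 5 SD, cut at about 64% in these data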;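 also: ratio is the fluorescence rise from min to max over baseline after thallium stimulus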
KCNK3 uninduced: thallium flux inhibition in non-induced cells, primary screen, counter-screen for KCNK3 inhibitor project, cell-based, non-induced KCNK3 line, FluxOR thallium, triplicate. shares compounds with KCNK3 block. non-induced KCNK3 parental cells; hits give low values. thallium flux ratio (lower = more inhibition) at 10 µM. hit rate 40% among 2,400;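 active = thallium flux ratio, averaged over three wells, more than 5 SD below the buffer control mean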;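 also: host cells are CHO cells without KCNK3 induction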
Numbers stand for hits; - = inactive; . = no result given. A selection: hits, their analogues and other compounds. The true share with any hit is near 3.7%.

SMILES	Kir21 inh	KCNQ1 inh	KCNK9 inh	hERG rescue	KCNK3 block	KCNQ1 act	KCNK3 inh conf	KCNK3 uninduced
C/C(=N\N1CCN(C2c3ccccc3-c3ccccc32)CC1)c1cccnc1	-	-	-	-	-	-	.	.
CC(=O)Nc1ccc(C(=O)OCC(=O)Nc2ccccc2F)cc1	-	-	-	-	-	-	.	.
Cc1ccc(/C=C/c2nnc(-c3cccs3)o2)cc1	-	-	-	-	-8.8	-	84	-
CC(C)c1ccc(NC(=O)c2ccc(Br)o2)cc1	-	-	-	-	-	-	.	.
Cn1c(=O)n(CCCOc2ccc(Cl)cc2)c2ccccc21	-	-	-	-	-8.7	-	99.7	-
COC(=O)c1ccccc1NC(=O)N1CCN(c2ccc(F)cc2)CC1	-	-	-	-	-11	-	112	-
Cc1sc(NC(=O)c2ccco2)nc1-c1ccc2c(c1)CC(C)N2C(=O)C1CC1 (stereo not drawn)	-	6	-	-	-9.4	-	101	-
CC(C)C[C@@H](CN1CCC[C@@H]1CN1C(=O)C(=O)NC[C@@H]1Cc1ccccc1)N1C[C@H](Cc2ccccc2)N(CC2CCCCCC2)C(=O)C1=O	.	.	.	.	-	.	.	.
COc1ccc(CNc2oc(Cc3cccc4ccccc34)nc2C#N)cc1	-	-	-	-	-13.5	-	90.7	0.152
CCCCN1CN(S(=O)(=O)c2ccc(OC)cc2)c2nc3ccccc3nc21	-	-	-	-	-8.9	-	90	-
CCCCc1nn(-c2cc(Cl)ccc2OC)c2c1C(=O)CC(C)(C)C2	-	-	-	-	-10	-	92	-
CCOC(=O)c1ccccc1NC(=O)c1ccc2c(SCC(=O)O)c3c(nc2c1)CCCC3	-	-	-	-	-9.7	-	123	-
CCC(C)c1ccc(OCc2ccc(C(=O)O)o2)cc1 (stereo not drawn)	-	-	-	-	-	-	.	.
COc1cc(CNc2ccc3[nH]c(=O)[nH]c3c2)cc(Br)c1OCc1ccccc1F	-	-	-	-	-	-	.	.
Cn1c(=O)[nH]c(=O)c2c1nc(N1CCN(c3cccc(Cl)c3)CC1)n2CCCc1ccccc1	-	-	-	-	.	-	.	.
Cc1cc2c(=O)n(C)c(SCC(=O)Nc3ccccc3C)nc2s1	-	-	-	-	-	-	.	.
COc1ccccc1-c1nc2c3ccccc3nc(=S)n2[nH]1	-	-	-	-	-	-	.	.
Cc1cccc(N2CCN(C(=O)c3ccc(N4CCCC4=O)cc3)CC2C)c1 (stereo not drawn)	-	-	-	-	-	-	.	.
COC(=O)c1ccc2c(c1)C(C)(C)C(/C=C/c1ccc(OC)c(OC)c1OC)=[N+]2C	-7.2	7	-	-	-12	-	117	0.09
COc1cccc(CN2CCN(CC(=O)NCCc3ccccc3)CC2)c1	-	-	-	-	-	-	.	.
Cc1ccc(C(=O)Nc2cccc(NC(=O)c3cccs3)c2)c(C)c1	-	-	-6.99	-	-10.5	-	85.0	-
COc1ccc(C(=O)N=C2SC3CS(=O)(=O)CC3N2Cc2ccc(F)cc2)cc1 (stereo not drawn)	-	-	-	-	-	-	.	.
Cc1ccc(C(=O)Nc2cccc3cccnc23)cc1C	-	-	-	-	-9.9	-	95	-
O=C(CCc1c[nH]c2ccccc12)OCc1cccc([N+](=O)[O-])c1	-	-	-	-	-9.37	-	83.3	-
